# GPR7 antagonist – GPR7 receptor antagonists, primary screen, cell-based, fluorescence, single concentration | inhibition, % at 4.4 µM | AID 1861, 2009 | actives 1.1% (n = 290,000) | GPR7-expressing cells, fluorescence antagonist assay | Neuropeptides B/W receptor type 1 (Homo sapiens), P48145; in the data active means inhibition above about 16%, passing the limit was not always enough;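 further: cells stimulated with the agonist NPW; 0% = agonist with vehicle and 100% = vehicle without agonist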
# GalR3 antag – GalR3 antagonists in HEK293 cells, primary screen, cell-based, fluorescence readout; inhibition, % at 3 µM; actives 0.44% (n = 360,000); Galanin receptor type 3 (Homo sapiens), O60755; HEK293 GalR3-CNG cAMP membrane potential fluorescence; galR3 body fused to GalR1 C-terminus;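 active means inhibition above the screen-wide average plus 3 SD, cut at about 13% in these data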;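 further: forskolin and galanin both at EC90 stimulate the cells; cAMP rise reported by CNG channel membrane potential dye signal; 0% = forskolin plus galanin with DMSO and 100% = forskolin alone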
# CHO parental Ca – ATP-evoked calcium signal inhibitors, parental CHO, primary screen, counter-screen for OX1R antagonist project, cell-based, fluorescence, Fluo-8 calcium dye; parental CHO-K1, ATP-induced calcium, Fluo-8 fluorescence; inhibition, % at 5.6 µM; actives 0.63% (n = 330,000); AID 463079, 2010;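 active means inhibition above that plate's mean sample inhibition plus 3 SD, cut at about 26% in these data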;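 further: 0% = ATP-challenged DMSO wells and 100% = DMSO wells without ATP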
#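 Test system: untransfected parental CHO cell line. Compound: one dose, 5.6 µM nominal. Detection: intracellular calcium via Fluo-8 no-wash fluorescent dye. Measure: % inhibition. Benchmarks: ATP-challenged DMSO wells low, unchallenged DMSO wells high.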
# OX1R antag-1 – antagonists of human orexin 1 receptor (OX1R) | OX1R-expressing cells, FRET antagonist read-out | inhibition, % at 6.6 µM | actives 1.8% (n = 330,000) | AID 485270, 2010; in the data active means inhibition mostly above about 38%, no sharp cut-off; inactive means mostly below about 40%;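 further: 0% = agonist challenge alone and 100% = reference antagonist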
# Target sequence (O43613 whole entry, looked up): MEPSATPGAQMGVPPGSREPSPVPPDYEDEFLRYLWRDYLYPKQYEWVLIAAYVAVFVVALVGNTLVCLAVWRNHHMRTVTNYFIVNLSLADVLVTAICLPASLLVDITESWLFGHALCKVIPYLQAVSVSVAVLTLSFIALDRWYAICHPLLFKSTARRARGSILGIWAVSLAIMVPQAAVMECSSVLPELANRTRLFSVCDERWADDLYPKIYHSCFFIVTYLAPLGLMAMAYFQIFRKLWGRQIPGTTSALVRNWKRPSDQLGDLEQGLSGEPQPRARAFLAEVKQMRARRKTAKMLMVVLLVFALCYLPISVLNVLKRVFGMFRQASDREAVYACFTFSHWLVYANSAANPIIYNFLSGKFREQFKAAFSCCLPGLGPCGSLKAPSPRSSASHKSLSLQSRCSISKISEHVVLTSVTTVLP
# OX1R antag-2 – OX1R (HCRTR1) antagonists, primary screen, fluorescence, CHO/OX1R cells, Fluo-8 calcium, orexin A; Fluo-8 calcium fluorescence; inhibition, % at 5 µM; actives 0.43% (n = 330,000);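 active means inhibition above its plate's threshold, mean inhibition of all tested compounds on the plate plus 3 SD, cut at about 37% in these data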;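 further: 0% = orexin A challenge wells and 100% = SB-334867-A antagonist wells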
# * marks the source's active call; other numbers are inactive results; / = no result shown. A selection: hits, their analogues and other compounds. The true share with any hit is near 3.1%.
SMILES,GPR7 antagonist,GalR3 antag,CHO parental Ca,OX1R antag-1,OX1R antag-2
Cc1cc(C(=O)Cn2nc(C(=O)O)c3ccccc3c2=O)c(C)n1CCc1ccc(Cl)cc1,-12,-4,-15,49*,13
Cc1ccc([C@@H]2CC=C(C(=O)O)[C@H](c3ccc(Cl)cc3)N2S(=O)(=O)c2ccc(C)cc2)cc1,/,7,-8,46,-17
Oc1ccc(Cl)cc1Cc1cc(Cl)ccc1O,35*,/,26,46*,4
CCN(CC)C(=O)C(Oc1ccc(S(=O)(=O)N2CCCC2)cc1[N+](=O)[O-])c1ccccc1 (stereo not given),-9,-3,0,63*,6
Nc1n[nH]c2cc(=O)n(-c3ccc(Cl)cc3)nc12,-9,0,-7,46*,-1
CCn1c(NCc2cc(Cl)ccc2O)nc2ccccc21,5,2,-2,10,-17
O=C(Nc1nc2ccsc2c(=O)s1)c1ccco1,-5,-2,1,18,-1
C#CCOC(=O)CCCNc1ccc([N+](=O)[O-])cc1[N+](=O)[O-],0,-1,7,46*,-21
O=C(COc1ccc2ccccc2c1Br)Nc1cccnc1,20,-6,-14,1,-6
COc1ccc(NC2=C(c3ccc(OC)cc3)C(=O)c3ccccc32)cc1,-7,-1,-11,23,-16
O=C(O)c1ccc(-n2nncc2-c2ccco2)cc1,-16,-8,-8,-4,-23
CC(NCc1ccc(S(N)(=O)=O)cc1)C(=O)Nc1cc([N+](=O)[O-])ccc1Cl (stereo not given),0,7,-1,58,-3
O=C1CCC([N+](=O)[O-])C(c2ccccc2F)N1 (stereo not given),-5,-5,1,-12,-13
CC1N(C)c2cccc3cccc(c23)N1C,-15,-4,2,70*,-11
Cc1cc(C(=O)N/N=C/c2ccc([N+](=O)[O-])s2)n[nH]1,-2,0,-4,53*,-11
O=C(O)c1ccccc1NS(=O)(=O)c1cccc(C(F)(F)F)c1,2,-5,-10,5,-14
c1ccc(COc2ccccc2CNC23CC4CC(CC(C4)C2)C3)cc1,36*,-15,-9,15,-21
COc1cc(/C=C2\SC(=O)NC2=O)ccc1Oc1ccc([N+](=O)[O-])cn1,3,6,-5,53*,-9
O=C1Nc2ccccc2O/C1=C\c1ccccc1Br,-14,-11,-16,45*,4
CCCN(c1ccc(OCC)cc1)S(=O)(=O)c1ccc2c(c1)NC(=O)CO2,-14,-10,-18,15,-16
COc1ccc(-c2csc(NC(=O)COc3ccc(N(C)S(=O)(=O)c4ccc(C)cc4)cc3)n2)cc1,-6,1,-5,24,-2
Cc1ccc(C)c(NC(=O)CN(C)C(=O)Cc2coc3cc(C)c(C)cc23)c1,/,/,-12,23,-15
O=C(N/N=C/c1ccco1)C1CCCC1,-11,/,-6,24,-9
C=CCNC(=O)c1cc2c(=O)n3cc(C)ccc3nc2nc1NCC1CCCO1 (stereo not given),-8,/,7,47*,-9
COc1ccc(OC)c(NS(=O)(=O)c2ccc3c(c2)C(C)(C)C(=O)N3C)c1,4,/,3,14,-14
CC1CCC(C(C)C)C(OC(=O)C[n+]2cc(-c3ccc(Cl)cc3)n3c2CCCCC3)C1 (stereo not given),59*,-9,18,18,12
COc1ccc(-c2csc(NC(=O)c3c(OC)cccc3OC)n2)cc1,-22,-1,-15,68*,2
O=C(NNS(=O)(=O)c1cc(Cl)cc(Cl)c1)c1sccc1-n1cccc1,-10,-6,-25,69*,0
